Data set [1] in a line: Stabilization of HRAS G-quadruplex DNA in human SiHa cells assessed as effect on HRAS mRNA level at 1.25 to 5 uM fter 6 hrs by RT-PCR method. In kind it is ADME, cell-based. In a few lines:
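SiHa cells (2.0×10^5 per well) treated 6 h; total RNA (2 µg) reverse-transcribed with oligo dT18 and M-MLV at 42 °C for 1 h, 85 °C for 5 min; PCR: 95 °C 5 min, then 30 cycles of 95 °C 30 s, 58 °C 30 s, 72 °C 40 s; products checked on agarose gel.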

For data set [2], the species on record is Homo sapiens. Briefly: Stabilization of c-Myc promoter G-quadruplex DNA in human Raji cells assessed as downregulation of exon 2 transcriptional level after 6 hrs by RT-PCR analysis. In kind it is cell-based. In a few lines:
(§1)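 RAJI and CA46 cells treated 6 h over a concentration range; total RNA reverse-transcribed (oligo dT18, M-MLV, 42 °C 1 h then 85 °C 5 min); exon 1 and exon 2 amplified by real-time PCR with exon-specific primers, products run on 1% agarose gel; three repeats.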

Data set [3] has as its system SiHa. Briefly: Antiproliferative activity against human SiHa cells assessed as reduction in colony formation at 0.5 uM measured on day 8 by crystal violet-staining based assay. In kind it is functional, cell-based. The method, boiled down: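 Cells seeded at 300 per well in six-well plates, exposed to compound at 37 °C, 5% CO2, with drug-containing medium replaced every 2 days; after 8 days of culture, colonies fixed with methanol and stained with crystal violet.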

In data set [4] the test system is SiHa. Briefly: Induction of apoptosis in human SiHa cells after 24 hrs by Annexin V-FITC/propidium iodide-staining based flow cytometric analysis. In kind it is functional, cell-based. For orientation: In flow cytometry, cells or beads pass a laser one at a time.
The subject of data set [5] is Mus musculus. Briefly: Toxicity in nude BALB/c mouse xenografted with human SiHa cells assessed as signs of distress at 5 to 20 mg/kg, ip administered every other day for 24 days. In kind it is organism-based. To be noted: in vivo, 576 h. (Xenograft models place foreign cells or tissue in a host animal.)
The subject of the next data set is BJ. Briefly: Cytotoxicity against human BJ cells assessed as reduction in cell viability after 24 hrs by MTT assay. In kind it is cell-based. In a few lines:
(§2)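 Cells seeded at 5.0×10^3 per well, exposed to compound for 24 h; MTT (2.5 mg/mL) added for 4 h, formazan dissolved in DMSO, OD read at 570 nm. Triplicate; IC50 from curves of mean OD against concentration.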
In general terms: Formazan colour is commonly taken as a measure of viable cells.

Data set [6] can be described thus: Binding affinity to 1 uM C-KIT1 promoter G-quadruplex DNA (unknown origin) at 1 uM after 1 min by fluorescence spectroscopic analysis. In kind it is ADME. The method, boiled down:
(§3)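 Fluorescence emission spectra of 1 µM compound mixed with 1 µM pre-annealed oligonucleotide (G-quadruplexes folded in 100 mM KCl by heating to 95 °C for 5 min, slow cooling), in Tris-HCl buffer.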

A further data set deals with U2OS. Briefly: Cytotoxicity against human U2OS cells assessed as reduction in cell viability after 24 hrs by MTT assay. It counts as functional, cell-based. The method, boiled down:
as §2

Data set [7] in a line: Stabilization of hybrid telomeric htg22 G-quadruplex DNA (unknown origin) assessed as effect on melting temperature at 15 uM by circular dichroism spectroscopic assay. In kind it is ADME. In a few lines:
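CD melting of 3 µM annealed G-quadruplex with or without 15 µM ligand in 10 mM Tris-HCl pH 7.2 with 2 mM KCl (50 mM KCl for htg22 and HRAS); read every 5 °C over 25–95 °C, heating 1 °C/min.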

The species named for data set [8] is Homo sapiens. Briefly: Stabilization of c-Myc promoter G-quadruplex DNA in human Raji cells assessed as downregulation of exon 1 transcriptional level after 6 hrs by RT-PCR analysis. In kind it is cell-based. In a few lines: as §1
Data set [9] is described as follows: Binding affinity to 1 uM c-MYC promoter G-quadruplex pu22 DNA (unknown origin) at 1 uM after 1 min by fluorescence spectroscopic analysis. The method, boiled down:
as §3

The test system of data set [10] is SiHa. Briefly: Induction of apoptosis in human SiHa cells assessed as upregulation of cleaved PARP protein levels at 1.25 to 5 uM after 24 hrs by Western blot analysis relative to control. In kind it is functional, cell-based. The method, boiled down:
(§4)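 SiHa cells (2.0×10^5 per well) treated 24 h, lysed at 4 °C for 30 min, supernatant cleared at 15,000 rpm; protein measured by BCA, 30 µg resolved on 10% SDS-PAGE, transferred to nitrocellulose, blocked in 5% milk/TBS-Tween 1 h, primary antibodies overnight at 4 °C, HRP secondaries 2 h at room temperature.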

In data set [11] the test system is SiHa. Briefly: Cytotoxicity against human SiHa cells assessed as cell growth inhibition at 1.2 to 3 uM after 130 hrs by RTCA assay. In kind it is functional, cell-based. In a few lines:
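Cells seeded at 2000 per well on impedance plates, settled 20 min at room temperature, profiled 24 h; medium then replaced with compound-containing medium and cells monitored to 130 h total. Cell index normalized to 1.0 at the time point just before compound addition.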

The subject of data set [12] is SiHa. Briefly: Induction of cell cycle arrest in human SiHa cells assessed as upregulation of p15 protein levels after 24 hrs by Western blot analysis. In kind it is functional, cell-based. In a few lines:
as §4

The test system of a further data set is A-375. Briefly: Cytotoxicity against human A375 cells assessed as reduction in cell viability after 24 hrs by MTT assay. It counts as functional, cell-based. To be noted: A-375, 24 h. In a few lines: as §2
Data set [13] has as its system SiHa. Briefly: Antitumor activity against human SiHa cells xenografted in nude BALB/c mouse assessed as tumor growth inhibition at 10 mg,kg, ip administered every other day for 24 days. It counts as functional. In a few lines:
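BALB/c nude mice (5 weeks old) given 1×10^7 SiHa cells subcutaneously in right flank; at ~50 mm3 tumor volume, randomized (10 per group) and dosed intraperitoneally every other day for 24 days; controls got equal-volume saline. Caliper volume as 1/2 × length × width2; tumors weighed at end; inhibition rate = (1 − mean treated tumor weight/mean control tumor weight) × 100%.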

Data set [14] is described as follows: Stabilization of c-Kit G-quadruplex DNA in human SiHa cells assessed as effect on c-Kit mRNA level at 1.25 to 5 uM fter 6 hrs by RT-PCR method. In kind it is ADME, cell-based. In a few lines:
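SiHa cells (2.0×10^5) dosed 6 h; total RNA reverse-transcribed with oligo dT18 primer and M-MLV (42 °C 1 h, 85 °C 5 min); PCR 95 °C 5 min then 30 cycles (95 °C 30 s, 58 °C 30 s, 72 °C 40 s); products checked on agarose gel.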

Data set [15] in a line: Binding affinity to c-KIT1 promoter G-quadruplex DNA (unknown origin) after 1 min by fluorescence titration method. It counts as ADME. The method, boiled down: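 Oligonucleotide stock added stepwise to fixed-concentration compound in 10 mM Tris-HCl pH 7.2, 100 mM KCl; equilibrated ≥1 min after each addition, emission read with excitation at 350 nm. KD from fitting titration data to the Benesi–Hildebrand equation; 1:1 stoichiometry checked by Job plot.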

The nature of data set [16]: Stabilization of KRAS promoter G-quadruplex DNA (unknown origin) assessed as effect on melting temperature at 15 uM by circular dichroism spectroscopic assay. In kind it is ADME. The method, boiled down:
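G-quadruplex at 3 µM, with or without 15 µM compound, in 10 mM Tris-HCl pH 7.2 containing 2 mM KCl; CD recorded every 5 °C from 25 to 95 °C at a heating rate of 1 °C/min.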

Data set [17] in a line: Binding affinity to 1 uM PDGFA promoter G-quadruplex DNA (unknown origin) at 1 uM after 1 min by fluorescence spectroscopic analysis. It counts as ADME. The method, boiled down: as §3
Data set [18] deals with Mus musculus. Briefly: Toxicity in nude BALB/c mouse xenografted with human SiHa cells assessed as body weight reduction at 5 to 20 mg/kg, ip administered every other day for 24 days. In kind it is organism-based. To be noted: in vivo, 576 h. The method, boiled down:
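BALB/c nude mice, 5 weeks old, implanted subcutaneously in right flank with 1×10^7 SiHa cells; at ~50 mm3 tumor, 10 per group dosed ip every other day for 24 days, saline control; body weight measured daily, viscera weighed at sacrifice; mean ± SEM, Student's t test versus saline.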

The source made the active and inactive calls. The rule behind the calls is not given here.

As for `CCn1c2ccccc2c2cc(-c3nc(-c4ccc(N5CCN(C)CC5)cc4)c(-c4ccc(N5CCN(C)CC5)cc4)n3-c3ccc(OC)cc3)ccc21`, the Activity entry in data set [1] is “Not Active”; in the data set listed under Homo sapiens [2], “Dose-dependent effect”; with SiHa [4], “Dose-dependent effect”; in the data set on Mus musculus [5], “Non-Toxic”; in data set [6], “Not Active”; in data set [7], “Not Active”. The Activity result in the data set filed under Homo sapiens [8] is “Dose-dependent effect”; with SiHa [12] it was “Dose-dependent effect”; in [14], “Not Active”; in data set [16] it was “Not Active”; in data set [17] it was “Not Active”; in the data set on Mus musculus [18] it was “Non-Toxic”. The result (in the data set on SiHa [3]; in data set [9]; with SiHa [10]) was Active. Moreover, the IC50 in the data set with BJ is 15.9 µM; in the data set with U2OS, 6.8 µM; with A-375, 4.2 µM. Besides, in the data set with SiHa [11], the “growth inhibition (GI)” value is “Active”. Besides, the TGI in the data set on SiHa [13] came out at 64%. Also, binding in data set [15] was characterised by a dissociation constant (Kd) of 0.8 µM.

The term IC50 denotes the concentration that inhibits the measured activity by half. By TGI is commonly meant how far tumour growth fell short of that in controls. Broadly, the Kd is a measure of binding affinity in units of concentration. Low readings indicate tighter binding, high ones weaker binding.
